Results on twelve compounds are retold here after ChEMBL document CHEMBL1142519, “Synthesis and antiprotozoal activity of cationic 2-phenylbenzofurans” (J Med Chem, 2008).

The structures appear in SMILES notation. The source made the active and inactive calls. The calls are words filed in the database; no cut-off is given here. Where only a bound is given, the exact number is not on record here.

The subject of data set [1] is Trypanosoma brucei rhodesiense. Put plainly: Antitrypanosomal activity against Trypanosoma brucei rhodesiense STIB 900 infected acute mouse model assessed as survival time at 1 mg/kg, ip administered daily for 4 days. Conditions: route intraperitoneal. Type of data set: functional. In a few lines: (§1)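 STIB900 acute mouse model of T. b. rhodesiense infection, with intraperitoneal dosing. Read-out is the average days of survival of treated mice. Cures are counted as mice that survive and stay parasite-free for 60 days.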

The test system of data set [2] is Trypanosoma brucei rhodesiense. Put plainly: Antitrypanosomal activity against Trypanosoma brucei rhodesiense STIB 900 infected acute mouse model assessed as survival time at 5 mg/kg, ip administered daily for 4 days. Format: functional. The following applies: route intraperitoneal. In short, it runs like this:
as §1

Data set [3] relates to Trypanosoma brucei rhodesiense. Put plainly: Antitrypanosomal activity against Trypanosoma brucei rhodesiense STIB 900 infected acute mouse model assessed as survival time at 10 mg/kg, ip. Type of data set: functional. The following applies: route intraperitoneal. In short, it runs like this:
as §1

Data set [4] relates to L6. Put plainly: Cytotoxicity against rat L6 cells. Format: cell-based. In a few lines: (§2)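 IC50 values in µM, each the average of duplicate determinations. Parasites were T. b. rhodesiense STIB900 and axenic amastigotes of L. donovani MHOM/SD/62/1S-CL2D. Cytotoxicity was run on rat L6 myoblast cells.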
The test system of data set [5] is Trypanosoma brucei rhodesiense. As to the kind of experiment: Antitrypanosomal activity against Trypanosoma brucei rhodesiense STIB 900 bloodstream trypomastigotes. Format: functional, organism-based. In a few lines: as §2
The nature of data set [6]: Selectivity index, ratio of IC50 for rat L6 cells to IC50 for Trypanosoma brucei rhodesiense STIB 900. Type of data set: toxicity, cell-based. Conditions: read-out: Ratio IC50. In a few lines:
(§3)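 Ratio of the L6 rat myoblast cytotoxicity IC50 to the IC50 against the parasite named in the line. Each IC50 is the average of duplicate determinations.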

The subject of data set [7] is Plasmodium falciparum. As to the kind of experiment: Antiplasmodial activity against chloroquine-resistant Plasmodium falciparum K1. Format: functional, organism-based. In short, it runs like this: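 In vitro IC50 against chloroquine-resistant P. falciparum K1, reported as the average of duplicate determinations.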
Data set [8] is described as follows: Selectivity index, ratio of IC50 for rat L6 cells to IC50 for chloroquine-resistant Plasmodium falciparum K1. Type of data set: toxicity, cell-based. Conditions: read-out: Ratio IC50. In short, it runs like this: as §3
In data set [9] the test system is Leishmania donovani. Put plainly: Antileishmanial activity against Leishmania donovani MHOM/SD/62/1S-CL2D axenic amastigotes. Format: functional, organism-based. In short, it runs like this:
as §2

Data set [10] in a line: Selectivity index, ratio of IC50 for rat L6 cells to IC50 for Leishmania donovani MHOM/SD/62/1S-CL2D. Type of data set: toxicity, cell-based. The following applies: read-out: Ratio IC50. In a few lines:
as §3

Data set [11] deals with Trypanosoma brucei rhodesiense. As to the kind of experiment: Antitrypanosomal activity against Trypanosoma brucei rhodesiense STIB 900 infected acute mouse model assessed as cured mouse at 1 mg/kg, ip daily for 4 days. Type of data set: functional, organism-based. On the set-up: dose 1 mg/kg. In short, it runs like this:
(§4)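 STIB900 acute mouse model of trypanosomiasis with intraperitoneal dosing. The regimens were daily for 4 days at 20, 5 or 1 mg/kg, or a single 10 mg/kg dose. A cure is a mouse that survives and is parasite-free for 60 days. Average days of survival are also recorded.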

Data set [12] concerns Trypanosoma brucei rhodesiense. Put plainly: Antitrypanosomal activity against Trypanosoma brucei rhodesiense STIB 900 infected acute mouse model assessed as cured mouse at 10 mg/kg, ip. Format: functional, organism-based. On the set-up: dose 10 mg/kg. In a few lines:
as §4

Data set [13] has as its system Trypanosoma brucei rhodesiense. As to the kind of experiment: Antitrypanosomal activity against Trypanosoma brucei rhodesiense STIB 900 infected acute mouse model assessed as survival time at 2 mg/kg, ip administered daily for 4 days. Type of data set: functional. Conditions: route intraperitoneal.
The test system of data set [14] is Trypanosoma brucei rhodesiense. As to the kind of experiment: Antitrypanosomal activity against Trypanosoma brucei rhodesiense STIB 900 infected acute mouse model assessed as cured mouse at 8 mg/kg, ip daily for 4 days. The arrangement: dose 8 mg/kg. Format: functional, organism-based.
For data set [15], the system named is Trypanosoma brucei rhodesiense. Put plainly: Antitrypanosomal activity against Trypanosoma brucei rhodesiense STIB 900 infected acute mouse model assessed as cured mouse at 2 mg/kg, ip daily for 4 days. Type of data set: functional, organism-based. On the set-up: dose 2 mg/kg.
Data set [16] has as its system Trypanosoma brucei rhodesiense. Put plainly: Antitrypanosomal activity against Trypanosoma brucei rhodesiense STIB 900 infected acute mouse model assessed as survival time at 8 mg/kg, ip administered daily for 4 days. Type of data set: functional. Conditions: route intraperitoneal.
The subject of data set [17] is Trypanosoma brucei rhodesiense. As to the kind of experiment: Antitrypanosomal activity against Trypanosoma brucei rhodesiense STIB 900 infected acute mouse model assessed as cured mouse at 5 mg/kg, ip daily for 4 days. Format: functional, organism-based. The arrangement: dose 5 mg/kg. In a few lines:
as §4

The test system of data set [18] is Trypanosoma brucei rhodesiense. Put plainly: Antitrypanosomal activity against Trypanosoma brucei rhodesiense STIB 900 infected acute mouse model assessed as survival time at 20 mg/kg, ip administered daily for 4 days. Format: functional. Conditions: route intraperitoneal. In a few lines:
as §1

Data set [19] relates to Trypanosoma brucei rhodesiense. Put plainly: Antitrypanosomal activity against Trypanosoma brucei rhodesiense STIB 900 infected acute mouse model assessed as cured mouse at 20 mg/kg, ip daily for 4 days. Type of data set: functional, organism-based. On the set-up: dose 20 mg/kg. In a few lines: as §4

Take `CC(C)NC(=N)c1ccc(-c2cc3cc(C(=N)NC(C)C)ccc3o2)c(O)c1`: the results for the Survival in [1], in data set [2] and in data set [3] were 18.5 days, >50.5 days and 26.8 days, respectively. Moreover, the half-maximal inhibitory concentration (IC50) (as a rule, the point on the concentration scale where inhibition reaches its midpoint) in data set [4] was > 183000 nM; in [5], 21 nM; in data set [7], 28 nM; in data set [9], 1800 nM. For the same compound, the results for the selectivity ratio in data set [6], in data set [8] and in data set [10] were > 8710, > 6540 and > 101, respectively. Moreover, the result in [11] and in data set [12] was inactive.
For the compound `Nc1nc(N)nc(Nc2ccc([As]3SCC(CO)S3)cc2)n1` (stereo not given) [MELARSOPROL], the Survival in data set [13] was >60 days; in [1], >51.5 days; in data set [16] it was >60 days. Further, the result in data set [14], in [15] and in [11] was Active.
As for `CC(C)NC(=N)c1ccc(-c2cc3cc(C(=N)NC(C)C)cc(O)c3o2)c(O)c1`, the Survival was 26.3 days in data set [1], >60 days in [2] and >50.7 days in data set [3]. For the same compound, the IC50 in [4] was > 179000 nM; in data set [5], 23 nM; in data set [7], 310 nM; in [9] it was 46000 nM. For the same compound, the selectivity ratio in data set [6] was > 7780; in data set [8], > 577; in data set [10], > 4. Besides, the result in [17] was Active. Also, the result in data set [11] was inactive.
In the case of `N=C(N)c1ccc(O)c(-c2cc3cc(C(=N)N)ccc3o2)c1`, the Survival was 26 days in [1], >60 days in data set [2] and >51.5 days in [3]. The IC50 in data set [4] was > 217000 nM; in data set [5], 5 nM; in data set [7], 793 nM; in [9], 20000 nM. In addition, the selectivity ratio was > 43400 in data set [6], > 274 in data set [8] and > 11 in [10]. Besides, in data set [17], the outcome was Active. The outcome in [11] was inactive.
Turning to `Oc1cc(C2=NCCN2)ccc1-c1cc2cc(C3=NCCN3)ccc2o1`, the Survival in data set [1] is 20 days; in data set [2], >60 days; in data set [3], 23.5 days. For the same compound, the IC50 in data set [4] came out at 150000 nM; in [5] it was 8 nM; in data set [7] it was 6 nM; in [9] it was 5800 nM. Besides, the selectivity ratio in data set [6] is 18800; in [8], 25000; in data set [10], 26. The result in [11] and in data set [12] was inactive.
Consider `CC(C)NC(=N)c1ccc(-c2cc3cc(C(=N)NC(C)C)cc(O)c3o2)cc1`, for which the values for the Survival in data set [1], in [2] and in [3] were >19.8 days, >60 days and >36.3 days, respectively. For the same compound, the half-maximal inhibitory concentration (IC50) in data set [4] was > 185000 nM; in data set [5], 28 nM; in data set [7], 56 nM; in [9], 20000 nM. For the same compound, the selectivity ratio in [6] was > 6610; in data set [8] it was > 3300; in data set [10], > 9. Besides, in data set [17], the result was Active. Also, in [11], the outcome was inactive.
As to `N=C(N)c1ccc(-c2cc3cc(C(=N)N)ccc3o2)c(O)c1`, the Survival in data set [1] was 34.8 days; in data set [2], >54.5 days; in data set [3], >55.3 days. The 50% inhibitory concentration (IC50) in [4] amounted to 33300 nM; in [5], 2 nM; in data set [7], 4 nM; in [9] it was 1800 nM. Also, the selectivity ratio in [6] was found to be 16600; in [8] it was 8320; in data set [10] it was 19. In addition, in data set [11], the result was inactive.
For `N=C(N)c1ccc(-c2cc3ccc(C(=N)N)cc3[nH]2)cc1` [DAPI], the Survival was >60 days in data set [18] and >40.8 days in data set [2]. Moreover, the IC50 was 860 nM in data set [4], 17 nM in data set [5] and 3 nM in data set [7]. Besides, the selectivity ratio in data set [6] came to 51; in data set [8], 287. Also, the result in data set [17] was inactive. For the same compound, the result in [19] was Active.
As for `COc1cc(C2=NCCN2)cc2cc(-c3ccc(C4=NCCN4)cc3)oc12`, in [18], the Survival is 11.5 days. The half-inhibitory concentration (IC50) in data set [4] came to 19900 nM; in data set [5], 124 nM; in [7], 32 nM; in [9] it was 4500 nM. In addition, the results for the selectivity ratio in [6], in [8] and in data set [10] were 160, 622 and 5, respectively. Also, the result in [19] was inactive.
As to `N=C(N)c1ccc(-c2cc3ccc(C(=N)N)cc3o2)cc1`, the Survival is 26.5 days in data set [1], >60 days in data set [2] and >39.5 days in data set [3]. Further, the IC50 in data set [4] worked out at 800 nM; in [5], 7 nM; in data set [7] it was 3 nM; in data set [9] it was 3100 nM. The selectivity ratio in data set [6] was determined as 114; in data set [8], 267; in data set [10], 0.3. In [17], the result was Active. Also, the result in data set [11] was inactive.
As to `CC(C)NC(=N)c1ccc(-c2cc3cc(C(=N)NC(C)C)ccc3o2)cc1`, the results for the Survival in [1] and in data set [2] were 15.3 days and >53 days, respectively. Besides, the half-maximal inhibitory concentration (IC50) was > 198000 nM in data set [4], 125 nM in [5], 73 nM in [7] and 1600 nM in data set [9]. The selectivity ratio is > 1580 in data set [6], > 2710 in [8] and > 125 in data set [10]. The result in data set [11] and in data set [12] was inactive.
As to `COc1cc(C(=N)N)cc2cc(-c3ccc(C(=N)N)cc3)oc12`, the Survival in data set [1] was 27.3 days; in data set [2], >60 days; in [3], >44 days. Further, the IC50 in data set [4] turned out to be 30700 nM; in [5], 6 nM; in [7] it was 6 nM; in data set [9] it was 3000 nM. Also, the results for the selectivity ratio in [6], in [8] and in data set [10] were 5120, 5120 and 10, respectively. The outcome in [17] was Active. The outcome in data set [11] was inactive.
